The results in this text go back to ChEMBL document CHEMBL1132413, “Mechanism-based competitive inhibitors of glyoxalase I: intracellular delivery, in vitro antitumor activities, and stabilities in human serum and mouse serum” (J Med Chem, 1999).

Test [1] concerns L1210. As to the kind of experiment: The compound was tested […] for 50% cell killing against L1210 murine leukemia cells. In kind it is functional, Mus musculus. The procedure, abridged: (§1)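 Cultured cells, not in vivo: log-phase cells seeded at 5000 cells/well in RPMI 1640/10% heat-inactivated FCS with gentamycin, 37 °C, 5% CO2. Exposed 48 h to at least five diethyl ester concentrations in triplicate, with fresh ester added at 0, 12, 24 and 36 h. B16 cells were trypsinised and L1210 cells washed. Counted by Coulter counter, viability by trypan blue. LC50 = concentration giving 50% cell killing.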

Test [2] concerns Glyoxalase I (Homo sapiens). As to the kind of experiment: The compound was tested for inhibitory activity against human glyoxalase I.
Test [3] concerns L1210. Kind of test: The compound was tested […] for 50% growth inhibition against L1210 murine leukemia cells. In kind it is functional, Mus musculus. In short, it runs like this:
(§2)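 L1210 leukemia cells in log growth were seeded at 5000 cells/well in RPMI 1640 with 10% heat-inactivated FCS and gentamycin at 37 °C under 5% CO2. At least five concentrations spanning the GI50 were tested in triplicate for 48 h, with ester replenished at 0, 12, 24 and 36 h. Washed cells were Coulter-counted. PG = 100×(test−tzero)/(ctrl−tzero). TGI is 100% growth inhibition and GI50 is 50%. Mean ± SD comes from independent experiments.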

The test system of test [4] is Glyoxalase I (Homo sapiens). Kind of test: The compound was tested for inhibitory activity against human glyoxalase I. The source holds these as a separate data set.
The test system of test [5] is B16. As to the kind of experiment: The compound was tested […] for 50% growth inhibition against B16 melanoma cells. In kind it is functional, Mus musculus. In short, it runs like this: (§3)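 B16 melanotic melanoma cells in log growth were plated at 5000 cells/well in RPMI 1640 with 10% heat-inactivated FCS and gentamycin at 37 °C under 5% CO2. Cells were exposed for 48 h to at least five drug concentrations, in triplicate, with fresh diethyl ester added at 0, 12, 24 and 36 h. Cells were trypsinized and counted on a Coulter counter. Percentage growth was calculated NCI-style against time-zero and no-drug controls. TGI is 100% growth inhibition and GI50 is 50%. Mean ± SD comes from separate experiments.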

Test [6] concerns L1210. As to the kind of experiment: The compound was tested […] for 100% growth inhibition against L1210 murine leukemia cells. In kind it is functional, Mus musculus. The procedure, abridged:
as §2

Test [7] has as its system B16. As to the kind of experiment: The compound was tested […] for 50% cell killing against B16 melanoma cells. In kind it is functional, Mus musculus. The procedure, abridged: as §1
In test [8] the test system is B16. As to the kind of experiment: The compound was tested […] for 100% growth inhibition against B16 melanoma cells. It is filed as functional, Mus musculus. In short, it runs like this: as §3
Test [9] deals with Glyoxalase I (Homo sapiens). Kind of test: The compound was tested for inhibitory activity against human glyoxalase I. This is another data set of the same source.

The term LC50 denotes the concentration lethal to half of the exposed cells or organisms. In general, Ki refers to the equilibrium dissociation constant of an inhibitor or competing ligand from its target. Read a high Ki as a looser hold on the target. By GI50 is commonly meant the concentration that inhibits growth by half. A higher GI50 goes with less potent growth inhibition. Usually TGI stands for the concentration at which net growth stops. Read a low TGI as more potent growth arrest.

In the case of `CCOC(=O)CNC(=O)[C@@H](CSCc1ccc(Br)cc1)NC(=O)CCC(N)C(=O)OCC` (some centres not stated), the LC50 was determined as 26 µM with L1210 [1] and 56 µM in the test on B16 [7]. The Ki in test [2] and in [4] was 0.17 µM throughout. Besides, the GI50 came out at 7 µM in the test on L1210 [3] and 14 µM in the test on B16 [5]. Besides, the figures for the TGI in the test on L1210 [6] and in the test with B16 [8] were 11 µM and 23 µM, respectively.
`CCOC(=O)CNC(=O)C(CSC(=O)N(O)c1ccc(Cl)cc1)NC(=O)CCC(N)C(=O)OCC.Cl` (configuration not stated): the LC50 in the test with L1210 [1] is 54 µM; in the test on B16 [7], approximately 47 µM. In addition, the Ki in test [2] and in test [4] was 0.046 µM each time. Further, the GI50 in the test on L1210 [3] came to 7 µM; in the test with B16 [5], 15 µM. Also, the TGI in the test on L1210 [6] is 27 µM; with B16 [8], approximately 23 µM.
Take `CCOC(=O)CNC(=O)C(CSC(=O)N(O)c1ccccc1)NC(=O)CCC(N)C(=O)OCC.Cl` (configuration not stated): the Ki in [9] and in [2] was 0.16 µM throughout. Besides, the LC50 is 271 µM in the test on L1210 [1] and more than 100 µM in the test with B16 [7]. Also, the values for the GI50 in the test with L1210 [3] and in the test on B16 [5] were 84 µM and more than 100 µM, respectively. Also, the values for the TGI with L1210 [6] and with B16 [8] were 135 µM and more than 100 µM, respectively.
On to `CCOC(=O)CNC(=O)C(CSC(=O)N(O)c1ccc(Br)cc1)NC(=O)CCC(N)C(=O)OCC.Cl` (configuration not stated), for which the LC50 in the test on L1210 [1] stood at 17 µM; in the test with B16 [7], 54 µM. In addition, the inhibition constant Ki in test [2] and in [4] was 0.014 µM in each case. For the same molecule, the GI50 with L1210 [3] came to 3 µM; in the test on B16 [5], 11 µM. The values for the TGI with L1210 [6] and with B16 [8] were 7 µM and 33 µM, respectively.
